Read-outs that look alike come from different tables or passages of the source.
Experiments:
[1] = Laryngoscopy with doxapram stimulation in dogs with brachycephalic syndrome; type: in vivo
[2] = Management of Addisonian crisis; type: in vivo, dogs; conditions: for outcome: HSS CRI 0.3 to 0.625 mg/kg/h (n = 7), dexamethasone IV 0.05 to 0.3 mg/kg (n = 8)
[3] = ref previously reported data; cited from earlier work
[4] = Transcutaneous ICG plasma disappearance rate; type: in vivo, dogs
Procedure, shortened: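 Healthy dogs received indocyanine green 0.5 mg/kg IV daily on three days. The plasma disappearance rate was read transcutaneously with a monitor probe, and the intrasubject coefficient of variation was calculated from the daily values.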

feline liver organoids = experiment: Lipid accumulation in liver organoids exposed to free fatty acids; type: cell-based, cats; conditions: LD540, flow cytometry
Procedure, shortened: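 Feline liver organoids were incubated with vehicle or free fatty acids and stained with the lipophilic dye LD540. Fluorescence was quantified by flow cytometry. β-oxidation of excess fatty acids was probed with a CPT-1 inhibitor and with L-carnitine supplementation.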

[5] = Sedation of dogs with stage B2 MMVD; type: in vivo
Leishmania infantum = experiment: Randomized allopurinol‐controlled trial in dogs with clinical leishmaniosis; type: in vivo; conditions: bone marrow; with MGA
[6] = molecular target: T1, serum angiotensin‐converting enzyme (ACE) (Canis lupus familiaris, UniProt A0A8I3S3I6); experiment: Serum ACE activity after benazepril with or without pimobendan; type: in vivo, dogs; conditions: for serum ACE activity versus baseline: days 1 and 15
T1 sequence (A0A8I3S3I6 31-1241): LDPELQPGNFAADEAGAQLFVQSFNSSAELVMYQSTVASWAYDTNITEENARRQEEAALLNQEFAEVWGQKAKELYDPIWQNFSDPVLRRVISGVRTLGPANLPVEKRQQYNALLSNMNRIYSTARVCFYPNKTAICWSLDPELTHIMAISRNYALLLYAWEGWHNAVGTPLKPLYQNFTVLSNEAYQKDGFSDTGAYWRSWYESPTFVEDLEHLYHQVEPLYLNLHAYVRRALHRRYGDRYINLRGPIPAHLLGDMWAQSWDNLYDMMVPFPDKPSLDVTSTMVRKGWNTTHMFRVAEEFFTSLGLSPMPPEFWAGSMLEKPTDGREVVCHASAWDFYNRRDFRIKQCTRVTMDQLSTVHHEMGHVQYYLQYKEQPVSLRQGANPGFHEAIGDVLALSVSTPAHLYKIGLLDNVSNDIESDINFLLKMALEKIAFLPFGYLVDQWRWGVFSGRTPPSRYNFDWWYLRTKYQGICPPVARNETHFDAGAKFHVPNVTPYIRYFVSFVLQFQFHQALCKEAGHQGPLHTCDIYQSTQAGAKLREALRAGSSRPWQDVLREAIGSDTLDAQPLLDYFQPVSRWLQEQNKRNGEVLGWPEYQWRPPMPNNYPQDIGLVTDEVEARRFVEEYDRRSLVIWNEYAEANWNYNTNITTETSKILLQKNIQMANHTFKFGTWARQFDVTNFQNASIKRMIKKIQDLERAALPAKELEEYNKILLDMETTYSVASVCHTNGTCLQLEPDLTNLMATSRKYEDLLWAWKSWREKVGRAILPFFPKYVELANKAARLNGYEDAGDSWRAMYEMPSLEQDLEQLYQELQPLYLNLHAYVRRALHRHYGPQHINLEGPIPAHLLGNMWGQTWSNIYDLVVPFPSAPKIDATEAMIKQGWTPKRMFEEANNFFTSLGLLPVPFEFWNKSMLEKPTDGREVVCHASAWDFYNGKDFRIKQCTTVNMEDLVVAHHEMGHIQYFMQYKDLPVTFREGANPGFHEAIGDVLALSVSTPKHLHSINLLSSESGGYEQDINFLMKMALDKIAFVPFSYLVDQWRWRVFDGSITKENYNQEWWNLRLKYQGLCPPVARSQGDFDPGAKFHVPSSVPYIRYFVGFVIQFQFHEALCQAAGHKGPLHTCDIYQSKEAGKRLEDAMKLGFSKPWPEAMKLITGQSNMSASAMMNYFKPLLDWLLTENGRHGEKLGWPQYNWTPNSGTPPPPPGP
Procedure, shortened: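 In a prospective, randomised, parallel-group design, 48 healthy beagles were split into four groups: placebo twice daily; benazepril 0.5 mg/kg once each morning; benazepril 0.25 mg/kg twice daily; or benazepril 0.25 mg/kg plus pimobendan 0.125 mg/kg, both twice daily. Dosing was oral for 15 days. Serum ACE was assayed radio-enzymatically at baseline, at 12 post-dose times on day 1, and on day 15 (steady state).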

[7] = Serum MMA after oral versus parenteral cobalamin in dogs with CE; type: in vivo
[8] = tested on: bacteria isolated from urinary cultures; experiment: Urine culture sensitivity in dogs with DM and/or HAC; type: cell-based
E.Coli = experiment: Cat with E.coli associated granulomatous colitis; type: in vivo
[9] = tested on: Aelurostrongylus abstrusus; Angiostrongylus vasorum; experiment: Lungworm infection in cats and dogs in Rome treated with fenbendazole; type: in vivo
Procedure, shortened: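 Animals were diagnosed by faecal testing, BAL, lung cytology or post mortem. All received fenbendazole 50 mg/kg for 3 weeks, with further therapy according to clinical status; outcome was recorded.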

[10] = dogs with HAC; ref other studies; cited from earlier work
T. brevior/A. abstrusus = experiment: Anthelmintic treatment of feline lungworm infection; type: in vivo, cats; conditions: for time to being healthy: five of six cats
Procedure, shortened: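 Cats with natural Troglostrongylus brevior/Aelurostrongylus abstrusus co-infection were treated with one of: single topical emodepside (n = 1), single oral milbemycin oxime (n = 2), or moxidectin given two (n = 2) or three (n = 1) times. Clinical course and time to recovery were followed.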

Troglostrongylus brevior = experiment: Anthelmintic treatment of feline lungworm infection; type: in vivo, cats; conditions: single administration; moxidectin n = 2, emodepside n = 1
[11] = Oral torasemide in cats with CHF; type: in vivo
Procedure, shortened: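 Cats with CHF, previously on furosemide (median 6 mg/kg/24 h), were switched to oral torasemide. The median starting dose was 0.5 mg/kg/24 h (range 0.1–0.75), given once daily or split twice daily. Renal values and potassium were rechecked at follow-up.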

[12] = Cortisol monitoring in dogs with hyperadrenocorticism on trilostane; type: in vivo
Procedure, shortened: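 Multicentre open-label prospective study in dogs with hyperadrenocorticism on trilostane. Serum cortisol was measured pre-trilostane, 3 h post-trilostane, and 1 h post-ACTH stimulation.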

[13] = Echocardiography, blood pressure and heart rate before and after sedation; type: in vivo, cats; conditions: ten minutes after sedation
Capillaria aerophila = experiment: Anthelmintic treatment of feline lungworm infection; type: in vivo, cats; conditions: single administration, one cat

With `CCN1CC(CCN2CCOCC2)C(c2ccccc2)(c2ccccc2)C1=O.Cl` (stereo not drawn) [Dxp, doxapram hydrochloride] the “mean degree of laryngeal collapse (0 to 3)” value ([1]; after 1.1 mg/kg IV, before 1.64 [0–3], P < 0.001, 26 dogs) was 1.07 [0–3] and the laryngeal abduction ([1]; after injection) was “significant abduction of laryngeal cartilages could be observed in all dogs”.
With `C[C@]12CCC(=O)C=C1CC[C@@H]1[C@@H]2[C@@H](O)C[C@@]2(C)[C@H]1CC[C@]2(O)C(=O)COC(=O)CCC(=O)O` [HSS, hydrocortisone sodium succinate] the outcome [2] was “all patients surviving to discharge” and the “median time for Na+ concentration to normalise” value ([2]; group A (HSS) versus group B (dexamethasone), P = 0.0424) was “significantly shorter in group A compared to group B”.
For `CC1(C)C(/C=C/C=C/C=C/C=C2\N(CCCCS(=O)(=O)O)c3ccc4ccccc4c3C2(C)C)=[N+](CCCCS(=O)(=O)[O-])c2ccc3ccccc3c21` [ICG, Indocyanine green], the “mean ICG‐PDR” value [3] is given as 7.79 ± 3.3 %/min, the “mean ICG‐PDR” value ([4]; day one, 0.5 mg/kg IV, six healthy Beagles, transcutaneous) is given as 7.8 ± 3.4 %/min and the “mean ICG‐PDR” value ([4]; day three) is given as 7.9 ± 2.6 %/min. For the same compound, the “mean ICG‐PDR” value ([4]; day two) was 8.8 ± 3.7 %/min, the “highest individual %CV” value ([4]; dog, in vivo) was 52.5% and the “mean intrasubject %CV of ICG‐PDR” value ([4]; three consecutive days) was 35.9 ± 16.8%.
For `C[N+](C)(C)C[C@H](O)CC(=O)[O-]` [L‐carnitine], the “lipid accumulation under excess FFA” value (feline liver organoids) was “attenuated”.
In the case of `Cc1cccc(C(C)c2cnc[nH]2)c1C` (stereo not drawn) [M group, medetomidine], the “regurgitant jet area (ARJ/LAA)” value ([5]; T1, 30 minutes after medetomidine, n = 8 per group) is reported as “significantly decreased”, the “body weight‐indexed LVIDs” value ([5]; T1, P < 0.05) is reported as “increased” and the shortening fraction ([5]; T1, P < 0.05) is reported as “decreased”.
For `Oc1ncnc2[nH]ncc12` [allopurinol], the “parasite load by RT‐QPCR” value (Leishmania infantum) was “significantly reduced parasite load”.
With `CCOC(=O)[C@H](CCc1ccccc1)N[C@H]1CCc2ccccc2N(CC(=O)O)C1=O` [benazepril] the “serum ACE activity versus baseline” value ([6]; group B, 0.5 mg/kg once daily PO) was “significant reductions in serum ACE activity compared to baseline”, the “serum ACE activity versus baseline” value ([6]; group C, 0.25 mg/kg twice daily PO) was “significant reductions in serum ACE activity compared to baseline” and the “0.25 mg/kg twice daily compared to 0.5 mg/kg once daily” value ([6]; non‐inferiority shown) was “equivalent inhibition of serum ACE activity”.
In the case of `C/C1=C2/[N-][C@H]([C@H](CC(N)=O)[C@@]2(C)CCC(=O)NC[C@@H](C)OP(=O)([O-])O[C@H]2[C@@H](O)[C@@H](n3cnc4cc(C)c(C)cc43)O[C@@H]2CO)[C@]2(C)N=C(/C(C)=C3N=C(/C=C4N=C1[C@@H](CCC(N)=O)C\4(C)C)[C@@H](CCC(N)=O)[C@]\3(C)CC(N)=O)[C@@H](CCC(N)=O)[C@]2(C)CC(N)=O.[Co]` [cbl, Cobalamin], the “median serum MMA” value ([7]; PE, 4 weeks, range 377–932, initial 934, n = 17) is reported as 724 mmol/L, the “median serum MMA” value ([7]; PE, 12 weeks, range 349–1145, n = 13) is reported as 671 mmol/L and the “median serum MMA” value ([7]; PO, 4 weeks, range 386–1465, initial 923, GC‐MS, n = 19) is reported as 672 mmol/L. For the same compound, the “median serum MMA” value ([7]; PO, 12 weeks, range 450–1221, n = 16) was 735 mmol/L.
With `C[C@@H]1C[C@H]2[C@@H]3CCC4=CC(=O)C=C[C@]4(C)[C@@]3(F)[C@@H](O)C[C@]2(C)[C@@]1(O)C(=O)CO` [dexamethasone] the outcome [2] was “all patients surviving to discharge”.
In the case of `CCN1CCN(c2cc3c(cc2F)c(=O)c(C(=O)O)cn3C2CC2)CC1` [enrofloxacin], the bacterial resistance [8] is reported as 38%, the clinical response (E.Coli; 5 mg/kg SID for 6 weeks, one cat) is reported as “complete resolution of clinical signs” and the remission sustained (E.Coli; to date) is reported as 4 months.
With `CCOC(=O)[C@@]1(CCCCCCOc2ccc(Cl)cc2)CO1` [etomoxir] the “lipid accumulation under excess FFA” value (feline liver organoids) was “enhanced”.
With `COC(=O)Nc1nc2ccc(Sc3ccccc3)cc2[nH]1` [fenbendazole] the outcome in dogs ([9]; 50 mg/kg for 3 weeks plus other therapy, 21 dogs) was “Five dogs died; the others recovered” and the outcome in cats ([9]; 50 mg/kg for 3 weeks, 20 cats) was “fully recovered”.
In the case of `Clc1ccc(C(c2ccccc2Cl)C(Cl)Cl)cc1` (stereo not drawn) [mitotane], the mean survival time [10] is listed as 985 ± 57 days.
With `CO/N=C1\C[C@]2(C[C@@H]3C[C@@H](C/C=C(\C)C[C@@H](C)/C=C/C=C4\CO[C@@H]5[C@H](O)C(C)=C[C@@H](C(=O)O3)[C@]45O)O2)O[C@H](/C(C)=C/C(C)C)[C@H]1C` [moxidectin] the “time to being healthy” value (T. brevior/A. abstrusus) was 14 to 42 days and the time to recovery (Troglostrongylus brevior) was 14 to 42 days.
For `Cc1cccc(Nc2ccncc2S(=O)(=O)NC(=O)NC(C)C)c1` [torasemide], the “main adverse clinical effect” value ([11]; in vivo) was “worsening azotaemia”, the tolerability ([11]; in vivo) was “tolerated by this population of cats with CHF” and the “median survival time after commencing torasemide” value ([11]; range 7–177 d, 11 cats) was 48 days.
In the case of `C[C@]12CC[C@H]3[C@@H](CC[C@@]45O[C@@H]4C(O)=C(C#N)C[C@]35C)[C@@H]1CC[C@@H]2O` [trilostane], the mean survival time [10] is listed as 1051 ± 78 days, the “median cortisol pre‐trilostane” value ([12]; 21 dogs, 45 pairs on same dose) is listed as 114.0 nmol/L and the “median cortisol 1 hour post‐ACTH stimulation” value ([12]; dog, in vivo) is listed as 110.0 nmol/L. For the same compound, the “median cortisol 3 hours post‐trilostane” value ([12]; significantly lower than the other two) was 53.5 nmol/L.
For dexmedetomidine and buprenorphine, the “IVSd, IVSs, LVPWd, LVPWs, Ao, La/Ao, pulmonic acceleration time” value [13] was “did not differ pre‐ and post‐sedation”, the “LVIDd, LVIDs, RVIDd, LA, pulmonic deceleration time, SBP, DBP, MAP” value ([13]; 50 cats, P ≤ 0.022) was “increased after sedation” and the “Vmax Ao, Vmax A pulm, FS, AT/DT and HR” value ([13]; P < 0.0001) was “decreased after sedation”.
For eprinomectin, the outcome (Capillaria aerophila) was “healthy after two weeks”.
For milbemycin oxime, the “time to being healthy” value (T. brevior/A. abstrusus) was 14 to 42 days and the fatal outcome (T. brevior/A. abstrusus; one of two cats on single oral dose) was “died after an acute onset of dyspnoea”.
